MT1-MMP act inh: blockers of MT1-MMP proenzyme processing, primary screen, HT1080 RFP-PRO-GFP cells, GFP/RFP fluorescence | Matrix metalloproteinase-14 (Homo sapiens), P50281 | GFP/RFP ratio fluorescence, overnight; percent of plate control window, DMSO zero | GFP/RFP ratio change, % at 20 µM | hit rate 0.061% among 360,000 | AID 651647, 2012;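 active means GFP/RFP ratio change of at least 30% with cell ATP level not reduced by more than half and red fluorescence within 50% of control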
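Test system: HT1080 cells expressing an RFP-PRO-GFP fluorescent reporter construct / Compound dosing: single-point 20 µM compound, 1% DMSO / Schedule: cells overnight before dosing, compound overnight, 37 °C, 5% CO2 / Evaluation: GFP/RFP fluorescence ratio / Control set: DMSO and RFP-L50D-GFP cell wells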
Rpn11 block: Rpn11 (PSMD14) deubiquitinase inhibitors, primary screen, biochemical, fluorescence polarization, uHTS | hit rate 0.59% among 360,000 | AID 588493, 2011 | 26S proteasome non-ATPase regulatory subunit 14 (Homo sapiens), O00487 | inhibition, % at 20 µM | human 26S proteasome, Ub4-pepOG fluorescence polarization; 20S core pre-blocked with epoxomicin;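 active means inhibition at 20 µM, scaled to each plate's controls, above about 33%, limit read from the data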
Target sequence (O00487 whole entry, looked up): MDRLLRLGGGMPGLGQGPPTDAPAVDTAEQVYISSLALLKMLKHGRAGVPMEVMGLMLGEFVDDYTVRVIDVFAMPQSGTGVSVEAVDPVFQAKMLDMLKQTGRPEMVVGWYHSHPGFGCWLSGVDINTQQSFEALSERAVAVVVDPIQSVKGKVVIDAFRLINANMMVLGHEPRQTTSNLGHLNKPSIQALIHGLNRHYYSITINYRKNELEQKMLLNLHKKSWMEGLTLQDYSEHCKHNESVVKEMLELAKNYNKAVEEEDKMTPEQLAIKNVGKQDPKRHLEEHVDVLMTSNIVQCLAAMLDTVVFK
DNMT1 block: human DNMT1 methyltransferase inhibitors, primary screen, biochemical, molecular beacon, fluorescence, HinP1I cleavage, uHTS; DNA (cytosine-5)-methyltransferase 1 (Homo sapiens), P26358; inhibition (reported as % activation of signal), % at 10 µM; hit rate 0.83% among 360,000; in the data active means inhibition above about 50%
SKN-1 inh: suppressors of acrylamide-induced Pgst-4::GFP reporter in worms, primary screen, SKN-1 inhibitor project, whole organism, uHTS, GFP/RFP fluorescence ratio, strain VP596; C. elegans VP596 Pgst-4::GFP/RFP ratio, 24 h; inhibition, % at 21.8 µM; hit rate 0.49% among 360,000;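 active means interference check ratio from 0.5 to 1.5 plus GFP to RFP signal ratio inhibition reaching or exceeding a fixed threshold, cut at about 30% in these data, passing the limit was not always enough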
CSN deneddyl inh: inhibitors of CSN-mediated cullin deneddylation, primary screen, biochemical, fluorescence polarization, uHTS; COP9 signalosome complex subunit 5 (Homo sapiens), Q92905; Purified CSN, SCF-Nedd8-OG deneddylation; inhibition, % at 12.5 µM; hit rate 0.38% among 360,000;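 active means pattern-corrected inhibition above about 35%, with an unprinted fluorescence ratio check between 0.5 and 1.5, limit read from the data, passing the limit was not always enough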
Target sequence (Q92905 whole entry, looked up, one chain of several): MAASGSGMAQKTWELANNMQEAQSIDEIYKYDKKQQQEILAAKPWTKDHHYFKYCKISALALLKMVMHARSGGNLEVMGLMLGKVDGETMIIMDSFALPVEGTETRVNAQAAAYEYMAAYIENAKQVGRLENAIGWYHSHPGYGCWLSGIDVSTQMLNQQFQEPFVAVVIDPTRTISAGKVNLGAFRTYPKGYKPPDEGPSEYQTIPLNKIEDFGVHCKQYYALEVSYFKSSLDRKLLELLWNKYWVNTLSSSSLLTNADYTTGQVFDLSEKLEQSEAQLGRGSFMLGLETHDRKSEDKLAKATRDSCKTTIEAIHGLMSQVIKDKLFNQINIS
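Assay system: HEK293T-derived human Csn5 enzyme; quantity: 0.24 nM enzyme; medium: Tris/NaCl/DTT buffer, pH 7.5; also added: substrate SCFSkp2-Nedd8OG, 10 nM; doses: 12.5 µM compound; schedule: 90 min reaction at room temperature; signal: FP; read-out: % inhibition of substrate cleavage by Csn5; benchmarks: substrate-only high control, full reaction low control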
SUMO1 PPI mod: modulators of SUMO1 protein-protein interactions, primary screen, biochemical, uHTS; SUMO1 binding to a labelled peptide, TR-FRET, 1 h; inhibition, % at 20 µM; hit rate 0.33% among 360,000; AID 602429, 2012; in the data active means inhibition above about 37%
DNMT1 inh conf: DNMT1 methyltransferase inhibitor retest, confirmation, biochemical, molecular beacon, fluorescence, single concentration. shares compounds with DNMT1 block. DNMT1 molecular beacon HinP1I cleavage. inhibition, % at 10 µM. hit rate 8% among 2,300. AID 602385, 2012;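 active means average inhibition of at least 30% in the single-concentration confirmation test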
DNMT1 interf: shows spectral interference in the DNMT1 beacon assay; shares compounds with DNMT1 block; DNMT1 molecular beacon spectral interference counterscreen, fluorescence 485/520; activation (fluorescence interference), % at 10 µM; hit rate 1% among 2,300; AID 602387;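 active means activation of at least 30% at 10 µM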;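 further: DNMT1 catalytic domain with a HinP1I cleavage step and a FAM/dabcyl DNA beacon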
Hits are given with their value. Only some compounds are listed: those with a hit (about 2.3% of all), similar ones and a draw of the others.

For Cc1cccc(NC(=O)c2cc3c(=O)n4ccccc4nc3n(CC(C)C)c2=N)c1 the results were MT1-MMP act inh inactive, Rpn11 block inactive, DNMT1 block 62, SKN-1 inh inactive, CSN deneddyl inh inactive, SUMO1 PPI mod inactive, DNMT1 inh conf inactive and DNMT1 interf inactive.
Screening Cc1ccc(Nc2nc(C)cc(C)n2)c(Br)c1 returned MT1-MMP act inh inactive, Rpn11 block inactive, DNMT1 block inactive, SKN-1 inh inactive, CSN deneddyl inh inactive and SUMO1 PPI mod inactive.
`CCN(CC)S(=O)(=O)c1cc(NS(=O)(=O)c2cccc(C(=O)O)c2)ccc1C` gave MT1-MMP act inh inactive, Rpn11 block inactive, DNMT1 block inactive, SKN-1 inh inactive, CSN deneddyl inh inactive and SUMO1 PPI mod inactive.
`COc1ccc(NC(=O)NNC(=O)COc2ccc3cc(Br)ccc3c2)cc1` gave MT1-MMP act inh inactive, Rpn11 block inactive, DNMT1 block inactive, SKN-1 inh inactive, CSN deneddyl inh inactive and SUMO1 PPI mod inactive.
O=C(CSc1ncccn1)N(Cc1cccnc1)C(CCc1ccccc1)c1nc2ccccc2[nH]1 (stereo not drawn) was read as MT1-MMP act inh inactive, Rpn11 block inactive, DNMT1 block inactive, SKN-1 inh inactive, CSN deneddyl inh inactive and SUMO1 PPI mod inactive.
`COc1ccc(C2CC(c3ccccc3)=NN2S(=O)(=O)c2ccccc2)cc1` (stereo not drawn) gave MT1-MMP act inh inactive, Rpn11 block inactive, DNMT1 block inactive, SKN-1 inh inactive, CSN deneddyl inh inactive and SUMO1 PPI mod inactive.
O=C(CN(Cc1ccc(Br)cc1)S(=O)(=O)c1ccccc1)NCc1ccccn1 was read as MT1-MMP act inh inactive, Rpn11 block inactive, DNMT1 block 87, SKN-1 inh inactive, CSN deneddyl inh inactive, SUMO1 PPI mod inactive, DNMT1 inh conf inactive and DNMT1 interf inactive.
O=C(/C=C/c1cn(CC(O)CN2CCCCCC2)c2ccccc12)c1cccs1 (stereo not drawn) was read as MT1-MMP act inh inactive, DNMT1 block inactive, SKN-1 inh inactive, CSN deneddyl inh inactive and SUMO1 PPI mod inactive.
For CSc1nc(-c2ccco2)nn1C(=O)c1ccco1 the results were MT1-MMP act inh inactive, Rpn11 block inactive, DNMT1 block inactive, SKN-1 inh inactive, CSN deneddyl inh inactive and SUMO1 PPI mod inactive.
Screening CCOC(=O)c1c(NC(=O)c2cc(-c3ccc(Cl)s3)nc3ccccc23)sc(C(N)=O)c1C returned MT1-MMP act inh inactive, Rpn11 block inactive, DNMT1 block 56, SKN-1 inh inactive, CSN deneddyl inh inactive, SUMO1 PPI mod inactive, DNMT1 inh conf inactive and DNMT1 interf inactive.
`C[C@H](CO)N1C[C@H](C)[C@@H](CN(C)C(=O)Nc2ccc(C(F)(F)F)cc2)Oc2ccc(NC(=O)c3ccncc3)cc2C1=O` gave MT1-MMP act inh inactive, Rpn11 block inactive, DNMT1 block 92, SKN-1 inh inactive, CSN deneddyl inh inactive, SUMO1 PPI mod inactive, DNMT1 inh conf inactive and DNMT1 interf inactive.
`COc1ccc(C(=O)Nc2cc3c(oc2=O)CCCC3=O)cc1` gave MT1-MMP act inh inactive, Rpn11 block inactive, DNMT1 block 68, SKN-1 inh inactive, CSN deneddyl inh inactive, SUMO1 PPI mod inactive, DNMT1 inh conf inactive and DNMT1 interf inactive.
`COc1ccc(-c2nc3c4ccccc4ccn3c2Cc2cccc(F)c2)cc1OC` gave MT1-MMP act inh inactive, Rpn11 block inactive, DNMT1 block inactive, SKN-1 inh inactive, CSN deneddyl inh inactive and SUMO1 PPI mod inactive.
Cc1ccc(-c2nnc(-c3ccc(NC(=O)Cc4cccs4)cc3)o2)cc1 was read as MT1-MMP act inh inactive, Rpn11 block inactive, DNMT1 block inactive, SKN-1 inh inactive, CSN deneddyl inh inactive, SUMO1 PPI mod inactive, DNMT1 inh conf inactive and DNMT1 interf inactive.
C[C@H]1Cn2cnc(C(=O)Nc3cccc(Cl)c3)c2C(=O)N1 was read as MT1-MMP act inh inactive, Rpn11 block inactive, DNMT1 block inactive, SKN-1 inh inactive, CSN deneddyl inh inactive and SUMO1 PPI mod inactive.
Screening Cc1ccc(S(=O)(=O)c2c(N)n(CCCO)c3nc4ccccc4nc23)cc1 returned MT1-MMP act inh inactive, Rpn11 block inactive, DNMT1 block 69.8, SKN-1 inh inactive, CSN deneddyl inh 40.7, SUMO1 PPI mod 44.7, DNMT1 inh conf inactive and DNMT1 interf inactive.
For CCC1CCCCN1CCNS(=O)(=O)c1ccc2c(c1)oc(=O)n2C (stereo not drawn) the results were MT1-MMP act inh inactive, Rpn11 block inactive, DNMT1 block inactive, SKN-1 inh inactive, CSN deneddyl inh inactive and SUMO1 PPI mod inactive.
COc1cc(Cn2c3ccc(NC(=O)CC(C)C(F)(F)F)cc3c(=O)n2C)ccc1F (stereo not drawn) was read as MT1-MMP act inh inactive, Rpn11 block inactive, DNMT1 block inactive, SKN-1 inh inactive, CSN deneddyl inh inactive and SUMO1 PPI mod inactive.
Screening CCOC(=O)CN(C(=O)CNC(=O)c1cccs1)C(C(=O)NC1CCCC1)c1cccnc1 (stereo not drawn) returned MT1-MMP act inh inactive, Rpn11 block inactive, DNMT1 block inactive, SKN-1 inh inactive, CSN deneddyl inh inactive and SUMO1 PPI mod inactive.
For Cc1cc(C)c(C)c(S(=O)(=O)N[C@@H](C)C(=O)OCc2cc(=O)n3cc(Br)ccc3n2)c1C the results were MT1-MMP act inh inactive, Rpn11 block inactive, DNMT1 block 71, SKN-1 inh inactive, CSN deneddyl inh inactive, SUMO1 PPI mod inactive, DNMT1 inh conf inactive and DNMT1 interf inactive.
For Cc1ccc(NC(=O)C(=O)NN)cc1 the results were MT1-MMP act inh inactive, Rpn11 block inactive, DNMT1 block 75, SKN-1 inh inactive, CSN deneddyl inh inactive, SUMO1 PPI mod inactive, DNMT1 inh conf inactive and DNMT1 interf inactive.
`O=C(N/N=C/c1ccc(OC(=O)c2ccc(Br)cc2)cc1)c1ccncc1` gave MT1-MMP act inh inactive, Rpn11 block inactive, DNMT1 block 57, SKN-1 inh inactive, CSN deneddyl inh inactive, SUMO1 PPI mod inactive, DNMT1 inh conf inactive and DNMT1 interf inactive.
COc1ccc(NC(=O)C2Cc3c(-c4ccc(Cl)cc4)ccnc3O2)cc1OC (stereo not drawn) was read as MT1-MMP act inh inactive, Rpn11 block inactive, DNMT1 block inactive, SKN-1 inh inactive, CSN deneddyl inh inactive and SUMO1 PPI mod inactive.

Source: PubChem (Sanford-Burnham Center for Chemical Genomics)
